Measured values from ChEMBL document CHEMBL4765343, “Design and synthesis of novel SCM-198 analogs as cardioprotective agents: Structure-activity relationship studies and biological evaluations” (Eur J Med Chem, 2020).
Active and inactive are the calls of the source. The calls are words filed in the database; no cut-off is given here.

How the values were obtained:
H9c2 [1] = experiment: Antioxidant activity in rat H9c2 cells assessed as protection against H2O2-induced hypoxic injury by measuring cell viability at 10 uM preincubated for 4 hrs followed by H2O2 stimulation for 1 hr by MTT assay relative to control; assay type: functional
Method in brief: (§1)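 H9c2 cells at 1 × 10^5 cells/mL, 100 μL per well in triplicate, left 18 h. Compound diluted in DMSO; DMSO alone as negative control. 4 h pretreatment, then 400 nM H2O2 for 1 h. Medium removed and MTT added for 2-4 h, formazan dissolved in DMSO, absorbance at 570 nm. Medium-only wells gave the blank.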

[2] = AUCinfinity in Sprague-Dawley rat at 1 mg/kg, iv measured upto 24 hrs by LC-MS/MS analysis; assay type: ADME, organism-based; set-up: route intravenous, dose 1 mg/kg, time <=24; settings: in vivo
Method in brief: (§2)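 Male Sprague-Dawley rats, fasted, N = 3, given a single 1 mg/kg intravenous dose. Plasma separated by centrifugation and drug quantified by LC-MS/MS. Values reported as mean ± SD.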

[3] = AUClast in Sprague-Dawley rat at 1 mg/kg, iv measured upto 24 hrs by LC-MS/MS analysis; assay type: ADME, organism-based; set-up: route intravenous, dose 1 mg/kg, time <=24; settings: in vivo; method in brief: as §2
[4] = Toxicity in C57BL/6J mouse assessed as loss of body weight at 5 mg/kg, ip administered for 7 consecutive days; assay type: organism-based; settings: in vivo, 168 h, time 7 day
[5] = Cmax in Sprague-Dawley rat at 10 mg/kg, po measured upto 24 hrs by LC-MS/MS analysis; assay type: ADME, organism-based; set-up: route oral, dose 10 mg/kg, time <=24; settings: in vivo
H9c2 [6] = experiment: Antioxidant activity in rat H9c2 cells assessed as protection against H2O2-induced hypoxic injury by measuring cell viability at ED50 concentration preincubated for 4 hrs followed by H2O2 stimulation for 1 hr by MTT assay relative to control; assay type: functional; settings: time 5 hrs
Method in brief: (§3)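 ED50 taken from log dose against % viability. Viability also reported at the EC50 concentration. Means ± SEM from three independent experiments.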

[7] = Half life in Sprague-Dawley rat at 10 mg/kg, po measured upto 24 hrs by LC-MS/MS analysis; assay type: ADME, organism-based; settings: in vivo
[8] = Half life in Sprague-Dawley rat at 1 mg/kg, iv measured upto 24 hrs by LC-MS/MS analysis; assay type: ADME, organism-based; settings: in vivo
[9] = Cmax in Sprague-Dawley rat at 1 mg/kg, iv measured upto 24 hrs by LC-MS/MS analysis; assay type: ADME, organism-based; set-up: route intravenous, dose 1 mg/kg, time <=24; settings: in vivo
H9c2 [10] = experiment: Anti-oxidative effect in rat H9c2 cells assessed as reduction in H2O2-induced MnSOD activity at 10 uM preincubated for 4 hrs followed by H2O2 stimulation for 1 hr by WST-8 assay; assay type: functional, cell-based; settings: time 5.0 hrs
Method in brief: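 H9c2 cells (ATCC) grown in high-glucose DMEM with 10% FBS at 37 °C, 5% CO2, used at 80-90% confluence and serum-starved 12 h. Compound given 4 h, then medium replaced by DMEM with 500 nM H2O2 for 1 h. Lysate spun 15,000g for 15 min. Cu/Zn SOD blocked with 1 mmol/L KCN, MnSOD read by WST-8 kit, expressed as U/mg protein.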

H9c2 [11] = experiment: Cytoprotective activity against H2O2-induced injury in rat H9c2 cells assessed as reduction in LDH release at 1 uM preincubated for 4 hrs followed by H2O2 stimulation for 1 hr by LDH assay; assay type: functional, cell-based; settings: time 5.0 hrs
Method in brief: (§4)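 Cells at 5 × 10^4 per well in triplicate, 18 h, then 4 h compound and 1 h H2O2. Model wells had H2O2 without compound; controls had DMSO. 50 μL medium mixed with 2X LDH assay buffer, kept in the dark at 22-25 °C for 10-30 min, read at 490-520 nm. Activity blank-subtracted, normalised to BCA protein of the lysed cells, and expressed relative to model wells.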

[12] = AUCinfinity in Sprague-Dawley rat at 10 mg/kg, po measured upto 24 hrs by LC-MS/MS analysis; assay type: ADME, organism-based; set-up: route oral, dose 10 mg/kg, time <=24; settings: in vivo
Method in brief: (§5)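 A single 10 mg/kg oral (i.g.) dose was given to male Sprague-Dawley rats, N = 3. Plasma was harvested by centrifugation and measured by LC-MS/MS. Values reported as mean ± SD.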

[13] = AUClast in Sprague-Dawley rat at 10 mg/kg, po measured upto 24 hrs by LC-MS/MS analysis; assay type: ADME, organism-based; set-up: route oral, dose 10 mg/kg, time <=24; settings: in vivo; method in brief: as §5
Mus musculus [14] = experiment: Cardioprotective activity in C57BL/6J mouse model of LAD coronary artery ligation-induced acute myocardial infarction assessed as reduction in epimyocardium damage at 5 mg/kg, ip pretreated for 7 consecutive days followed by LAD coronary artery ligation after compound treatment for another 3 days by hematoxylin and eosin staining based assay; assay type: functional, organism-based; settings: time 10.0 day
Method in brief: (§6)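 Eight-week C57BL/6J mice received 5 mg/kg/day i.p. (saline vehicle) for 7 days before permanent LAD ligation, then 3 further days. Paraffin heart sections deparaffinised, stained with hematoxylin 10 min, differentiated in 0.1% HCl, counterstained with eosin 3-5 min, then examined by light microscopy.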

[15] = Apparent volume of distribution during terminal phase in Sprague-Dawley rat at 10 mg/kg, po measured upto 24 hrs by LC-MS/MS analysis; assay type: ADME, organism-based; settings: in vivo, read-out: Vz/F
H9c2 [16] = experiment: Antiapoptotic activity in rat H9c2 cells assessed as reduction in H2O2-induced caspase-3 activation at 1 uM preincubated for 4 hrs followed by H2O2 stimulation for 1 hr by Western blotting analysis; assay type: functional, cell-based; settings: time 5.0 hrs
Method in brief: (§7)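 Serum-starved (12 h) H9c2 cells were pretreated 4 h, then exposed to 500 nM H2O2 in DMEM for 1 h. Lysis on ice with protease/phosphatase inhibitors, then 13,000 g at 4 °C for 15 min. 20 μg protein run on 8-12% SDS-PAGE and blotted to PVDF. Probed overnight at 4 °C for caspase-3, pro-caspase-3, Bcl-2 and GAPDH, with chemiluminescent detection.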

H9c2 [17] = experiment: Antioxidant activity in rat H9c2 cells assessed as protection against H2O2-induced hypoxic injury by measuring cell viability at 1 uM preincubated for 4 hrs followed by H2O2 stimulation for 1 hr by MTT assay relative to control; assay type: functional; method in brief: as §1
H9c2 [18] = experiment: Antiapoptotic activity in rat H9c2 cells assessed as reduction in H2O2-induced mitochondrial membrane potential loss at 1 uM preincubated for 4 hrs followed by H2O2 stimulation for 1 hr by JC1 staining based fluorescence microscopic analysis; assay type: functional, cell-based; settings: time 5.0 hrs
Method in brief: (§8)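 Pretreatment 4 h before 400 nM H2O2. Cells washed in cold PBS pH 7.4 and loaded with 0.5 μg/mL JC-1 for 40 min at 37 °C, washed, then viewed at once by fluorescence microscopy. Monomer read at ex 490/em 535 nm, aggregate at ex 525/em 600 nm. Ratio taken from three independent fields per group, mean ± SD.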

[19] = Oral bioavailability in Sprague-Dawley rat at 10 mg/kg measured upto 24 hrs by LC-MS/MS analysis; assay type: ADME, organism-based; settings: in vivo
H9c2 [20] = experiment: Antiapoptotic activity in rat H9c2 cells assessed as restoration of H2O2-induced bcl-2 downregulation at 1 uM preincubated for 4 hrs followed by H2O2 stimulation for 1 hr by Western blotting analysis; assay type: functional, cell-based; settings: time 5.0 hrs; method in brief: as §7
H9c2 [21] = experiment: Antioxidant activity in rat H9c2 cells assessed as protection against H2O2-induced hypoxic injury by measuring cell viability preincubated for 4 hrs followed by H2O2 stimulation for 1 hr by MTT assay relative to control; assay type: functional; settings: time 5 hrs, read-out: ED50 (the source's name); method in brief: as §3
Mus musculus [22] = experiment: Cardioprotective activity in C57BL/6J mouse model of LAD coronary artery ligation-induced acute myocardial infarction assessed as reduction in myocardial infarct size at 5 mg/kg, ip pretreated for 7 consecutive days followed by LAD coronary artery ligation after compound treatment for another 3 days by TTC staining based assay; assay type: functional, organism-based; settings: time 10.0 day
Method in brief: (§9)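 Male/female not stated; 8-week C57BL/6J mice given daily ip doses in saline vehicle for 7 d, then permanent LAD ligation, with dosing continued 3 more days to sacrifice. Under isoflurane, hearts perfused with saline plus 40 mM KCl, cut into 4-5 transverse slices, stained with 1% TTC pH 7.4 at 37 °C for 20 min, formalin-fixed; infarct area by planimetry as % of LV area; N = 6-7 per group.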

[23] = Toxicity in C57BL/6J mouse assessed as diarrhea at 5 mg/kg, ip administered for 7 consecutive days; assay type: organism-based; settings: in vivo, 168 h, time 7 day
Mus musculus [24] = experiment: Cardioprotective activity in C57BL/6J mouse model of LAD coronary artery ligation-induced acute myocardial infarction assessed as reduction in apoptosis of cardiomyocytes at 5 mg/kg, ip pretreated for 7 consecutive days followed by LAD coronary artery ligation after compound treatment for another 3 days by TUNEL staining based assay; assay type: functional, organism-based; settings: time 10.0 day
Method in brief: (§10)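 C57BL/6J mice, 8 weeks old, given compound i.p. in saline vehicle daily for 7 days, then permanent LAD ligation with body temperature held at 37 °C. Dosing continued 3 more days until sacrifice. Sections treated with proteinase K, then TdT reaction 30 min at 37 °C and DAPI counterstain. TUNEL-positive nuclei in border area counted as % of DAPI nuclei, N = 4 per group.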

[25] = Apparent clearance in Sprague-Dawley rat at 10 mg/kg, po measured upto 24 hrs by LC-MS/MS analysis; assay type: ADME, organism-based; settings: in vivo
[26] = Apparent volume of distribution during terminal phase in Sprague-Dawley rat at 1 mg/kg, iv measured upto 24 hrs by LC-MS/MS analysis; assay type: ADME, organism-based; settings: in vivo
Mus musculus [27] = experiment: Cardioprotective activity in C57BL/6J mouse model of LAD coronary artery ligation-induced acute myocardial infarction assessed as reduction in cardiomyocytes damage at 5 mg/kg, ip pretreated for 7 consecutive days followed by LAD coronary artery ligation after compound treatment for another 3 days by hematoxylin and eosin staining based assay; assay type: functional, organism-based; settings: time 10.0 day; method in brief: as §6
[28] = Oral bioavailability in Sprague-Dawley rat measured upto 24 hrs by LC-MS/MS analysis; assay type: ADME, organism-based; settings: in vivo
H9c2 [29] = experiment: Antiapoptotic activity in rat H9c2 cells assessed as reduction in H2O2-induced caspase-3 activation at 10 uM preincubated for 4 hrs followed by H2O2 stimulation for 1 hr by Western blotting analysis; assay type: functional, cell-based; settings: time 5.0 hrs; method in brief: as §7
[30] = Half life in po dosed Sprague-Dawley rat measured upto 24 hrs by LC-MS/MS analysis; assay type: ADME, organism-based; settings: in vivo
H9c2 [31] = experiment: Cytoprotective activity against H2O2-induced injury in rat H9c2 cells assessed as reduction in LDH release at 10 uM preincubated for 4 hrs followed by H2O2 stimulation for 1 hr by LDH assay; assay type: functional, cell-based; settings: time 5.0 hrs; method in brief: as §4
Mus musculus [32] = experiment: Cardioprotective activity in C57BL/6J mouse model of LAD coronary artery ligation-induced acute myocardial infarction assessed as reduction in apoptosis of cardiomyocytes at 10 mg/kg, ip pretreated for 7 consecutive days followed by LAD coronary artery ligation after compound treatment for another 3 days by TUNEL staining based assay; assay type: functional, organism-based; settings: time 10.0 day; method in brief: as §10
Mus musculus [33] = experiment: Cardioprotective activity in C57BL/6J mouse model of LAD coronary artery ligation-induced acute myocardial infarction assessed as reduction in myocardial infarct size at 10 mg/kg, ip pretreated for 7 consecutive days followed by LAD coronary artery ligation after compound treatment for another 3 days by TTC staining based assay; assay type: functional, organism-based; settings: time 10.0 day; method in brief: as §9
H9c2 [34] = experiment: Antiapoptotic activity in rat H9c2 cells assessed as restoration of H2O2-induced bcl-2 downregulation at 10 uM preincubated for 4 hrs followed by H2O2 stimulation for 1 hr by Western blotting analysis; assay type: functional, cell-based; settings: time 5.0 hrs; method in brief: as §7
H9c2 [35] = experiment: Antiapoptotic activity in rat H9c2 cells assessed as reduction in H2O2-induced mitochondrial membrane potential loss at 10 uM preincubated for 4 hrs followed by H2O2 stimulation for 1 hr by JC1 staining based fluorescence microscopic analysis; assay type: functional, cell-based; settings: time 5.0 hrs; method in brief: as §8

Structure (SMILES): COc1cccc(C(=O)OCCCCNC(=N)N)c1OC
- Activity (H9c2 [1]): 65.3%
- AUC(0-inf) [2]: 895 ng·h/mL
- AUC(0-t) at 24 h [3]: 882 ng·h/mL
- Activity [4]: Non-Toxic
- Cmax [5]: 621 ng/mL
- Activity (H9c2 [6]): 62.8%
- half-life [7]: 4.87 h
- half-life [8]: 1.63 h
- Cmax [9]: 764 ng/mL
- Activity (H9c2 [10]): Active
- Activity (H9c2 [11]): Active
- AUC(0-inf) [12]: 1680 ng·h/mL
- AUC(0-t) at 24 h [13]: 1630 ng·h/mL
- Activity (Mus musculus [14]): Active
- Vd/F [15]: 43.7 L/kg
- Activity (H9c2 [16]): Active
- Activity (H9c2 [17]): 69.3%
- Activity (H9c2 [18]): Active
- bioavailability [19]: 18.5%
- Activity (H9c2 [20]): Active
- EC50 (H9c2 [21]): 142 nM
- Activity (Mus musculus [22]): Active
- Activity [23]: Non-Toxic
- Activity (Mus musculus [24]): Active
- CL/F [25]: 92.9 mL/min/kg
- Vz/F [26]: 3.766 L/kg
- Activity (Mus musculus [27]): Active

Structure (SMILES): COc1cc(C(=O)OCCCCNC(=N)N)cc(OC)c1O [LEONURINE]
- Activity (H9c2 [1]): 62.7%
- bioavailability [28]: 1.78%
- Activity (H9c2 [29]): Active
- Activity (H9c2 [6]): 55.1%
- half-life [30]: > 2 h
- Activity (H9c2 [10]): Active
- Activity (H9c2 [31]): inactive
- Activity (Mus musculus [32]): Active
- Activity (H9c2 [17]): 52.4%
- Activity (Mus musculus [33]): Active
- Activity (H9c2 [34]): Active
- EC50 (H9c2 [21]): 192 nM
- Activity (H9c2 [35]): Active
